Calls of active or inactive are those of the source. The calls are words filed in the database; no cut-off is given here.
Assays:
A549 [1] = assay: Antiproliferative activity against human A549 cells assessed as reduction in cell viability measured after 48 hrs by colorimetric based MTT assay; type: functional; settings: A549, 48 h
[2] = Antiproliferative activity against human HaCaT cells assessed as reduction in cell viability measured after 48 hrs by colorimetric based MTT assay
MCF7 = assay: Antiproliferative activity against human MCF7 cells assessed as reduction in cell viability measured after 48 hrs by colorimetric based MTT assay; type: functional; settings: MCF7, 48 h
A-375 = assay: Antiproliferative activity against human A-375 cells assessed as reduction in cell viability measured after 48 hrs by colorimetric based MTT assay; type: functional; settings: A-375, 48 h
Jurkat [3] = assay: Antiproliferative activity against human Jurkat cells assessed as reduction in cell viability measured after 48 hrs by colorimetric based MTT assay; type: functional
Method in brief: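 Jurkat leukemia cells kept in RPMI with 10% FBS, 2 mM L-glutamine and penicillin/streptomycin at 37 °C, 5% CO2. Plated at 3.5 × 10^3 cells/well and left 24 h, then given fresh medium alone or with serial dilutions (40, 20, 10, 5 μM) for 48 h. Staurosporine 0.2 μM served as positive control. MTT added for 3 h, formazan dissolved in DMF/SDS solution at pH 4.5, OD read at 620 nm. Viability calculated as % of DMSO control. IC50 taken as the concentration giving 50% growth inhibition versus control.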

A549 [4] = assay: Induction of apoptosis in human A549 cells assessed as increase accumulation of hypodiploid nuclei cells at 5 to 40 uM measured after 24 hrs by PI staining based flow cytometry analysis; type: functional, cell-based; settings: dose 5-40 µM
Method in brief: (§1)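 A549, Jurkat or HaCaT cells plated at 3 × 10^4 cells/well, left 24 h, then exposed to 40, 20, 10 or 5 μM for 24 h. Staurosporine 0.2 μM served as positive control. Cells washed in PBS and stained 30 min at 4 °C in the dark with PI in 0.1% Triton X-100/0.1% sodium citrate. Analysed by flow cytometry with debris excluded by forward scatter and DNA on a log scale. Read-out is % hypodiploid nuclei. Three independent experiments in triplicate, mean ± SEM, Mann–Whitney U test.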

HaCaT [5] = assay: Induction of apoptosis in human HaCaT cells assessed as increase accumulation of hypodiploid nuclei cells measured after 24 hrs by PI staining based flow cytometry analysis; type: functional, cell-based; settings: dose 5-40 µM, DDE = dose-dependent effect; method in brief: as §1
Jurkat [6] = assay: Induction of apoptosis in human Jurkat cells assessed as increase accumulation of hypodiploid nuclei cells measured after 24 hrs by PI staining based flow cytometry analysis; type: functional, cell-based; settings: dose 5-40 µM, DDE = dose-dependent effect; method in brief: as §1
A549 [7] = assay: Induction of apoptosis in human A549 cells assessed as increase accumulation of hypodiploid nuclei cells measured after 24 hrs by PI staining based flow cytometry analysis; type: functional, cell-based; settings: dose 5-40 µM, DDE = dose-dependent effect; method in brief: as §1
Jurkat [8] = assay: Induction of cell cycle arrest in human Jurkat cells assessed as accumulation at S phase measured after 24 hrs by PI staining based flow cytometry analysis; type: functional; settings: dose 5-40 µM, DDE = dose-dependent effect
Method in brief: (§2)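 HaCaT or Jurkat cells plated at 3 × 10^4 cells/well, left 24 h, then treated with 40, 20, 10 or 5 μM for 24 h. Staurosporine 0.2 μM served as positive control. DNA stained with PI and 10 000 events per sample acquired by flow cytometry. Percentages of cells in G0/G1, S and G2/M were derived from the DNA profiles. Three independent experiments in triplicate, mean ± SEM, Mann–Whitney U test.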

HaCaT [9] = assay: Induction of cell cycle arrest in human HaCaT cells assessed as accumulation at G2 phase at 40 uM measured after 24 hrs by PI staining based flow cytometry analysis; type: functional; method in brief: as §2
HaCaT [10] = assay: Induction of apoptosis in human HaCaT cells assessed as increase accumulation of hypodiploid nuclei cells at 5 to 40 uM measured after 24 hrs by PI staining based flow cytometry analysis; type: functional, cell-based; settings: dose 5-40 µM; method in brief: as §1

Row | SMILES | IC50 (A549 [1]) [µM] | IC50 (MCF7) [µM] | IC50 (A-375) [µM] | IC50 (Jurkat [3]) [µM] | IC50 at 48 h [2] [µM] | Activity (A549 [4]) | Activity (HaCaT [5]) | Activity (Jurkat [6]) | Activity (A549 [7]) | Activity (Jurkat [8]) | Activity (HaCaT [9]) | Activity (HaCaT [10])
1 | C=C1C(=O)O[C@@H]2C1C[C@@H](OC(C)=O)[C@](C)(O)[C@@]13C=C[C@@](C)(OO1)C23 (stereo not given in full) | 4.1 | > 10 | > 10 | 4.7 | 1.7 | – | – | – | – | – | – | –
2 | C=C1C(=O)O[C@@H]2[C@H]1C[C@@H](OC(C)=O)[C@@](C)(O)[C@]13O[C@H]1[C@@H](Cl)[C@](C)(O)[C@H]23 | > 10 | > 10 | > 10 | > 10 | 3.5 | – | – | – | – | – | – | –
3 | CN[C@@H]1C[C@H]2O[C@@](C)([C@@H]1OC)n1c3ccccc3c3c4c(c5c6ccccc6n2c5c31)C(=O)NC4 [STAUROSPORINE] | – | – | – | 3.2 | – | – | – | – | – | – | – | –
4 | C=C1[C@@H]2[C@H]3OC(=O)C(COC(C)=O)=C3CC[C@@]2(C)[C@H](O)C[C@@H]1O | > 10 | > 10 | > 10 | > 10 | > 10 | – | – | – | – | – | – | –
5 | C=C1[C@@H]2[C@@H](OC(C)=O)/C(=C(\CO)C(=O)O)CC[C@@]2(C)[C@H](O)C[C@@H]1O | > 10 | > 10 | > 10 | > 10 | > 10 | – | – | – | – | – | – | –
6 | C[C@H]1CC[C@]23O[C@]12C[C@H](C(C)(C)O)CC[C@@]3(C)O (relative stereo) | > 10 | > 10 | > 10 | > 10 | > 10 | – | – | – | – | – | – | –
7 | C=C1C(=O)O[C@H]([C@H]2C(=O)C=C[C@]2(C)O)[C@@H]1CCC(C)=O | > 10 | > 10 | > 10 | > 10 | > 10 | – | – | – | – | – | – | –

Continued, in another order:

Row | IC50 (A549 [1]) [µM] | IC50 (MCF7) [µM] | IC50 (A-375) [µM] | IC50 (Jurkat [3]) [µM] | SMILES | IC50 at 48 h [2] [µM] | Activity (A549 [4]) | Activity (HaCaT [5]) | Activity (Jurkat [6]) | Activity (A549 [7]) | Activity (Jurkat [8]) | Activity (HaCaT [9]) | Activity (HaCaT [10])
8 | > 10 | > 10 | > 10 | > 10 | CC(C)(O)/C=C/[C@H]1OC(=O)C[C@]1(C)O (relative stereo) | > 10 | – | – | – | – | – | – | –
9 | > 10 | 9.6 | 3.7 | 5 | C=C1C(=O)O[C@@H]2C1C[C@@H](OC(C)=O)[C@@](C)(O)[C@@]13O[C@@H]1[C@@H]1O[C@]1(C)[C@H]23 (stereo not given in full) | 1.6 | Active | Dde | Dde | Dde | Dde | Active | Active
10 | > 10 | > 10 | > 10 | > 10 | CC(=O)O[C@@H]1CC(C)=C2C(=O)C=C(C)[C@@H]2[C@@H](O)[C@H]1C(C)C(=O)O (relative stereo) | > 10 | – | – | – | – | – | – | –
11 | > 10 | > 10 | > 10 | > 10 | C=C1C(=O)O[C@H]2[C@H]1C[C@H](OC(C)=O)[C@](C)(O)[C@@]1(O)[C@@H](O)[C@H]3O[C@@]3(C)[C@H]21 (relative stereo) | > 10 | – | – | – | – | – | – | –
12 | > 10 | > 10 | > 10 | > 10 | C=C(C)[C@@H](O)CC[C@@H](C)C1C[C@H](O)C(C)=C[C@@H]1O (relative stereo) | > 10 | – | – | – | – | – | – | –
13 | 8.9 | > 10 | > 10 | 7.7 | C=C1C(=O)O[C@H](C2=C(C)[C@@H](O)CC2=O)[C@@H]1CCC(C)=O | 2.9 | Active | Dde | Dde | Dde | Dde | Active | Active

Source: ChEMBL document CHEMBL5143598, “Cytotoxic Sesquiterpenoids from Ammoides atlantica Aerial Parts” (J Nat Prod, 2022)
